Assay [1] is described as follows: hit retest on RPL19A-GFP reporter strain – cell-based, S. cerevisiae, flow cytometry, cherry picks, mother/daughter gates, confirmation (AID 2270;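 active = GFP response below 50% of the DMSO control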). Particulars: 3 h, at 10 µM, stronger effect = lower value, 100 = same GFP as DMSO wells.
The nature of assay [2]: yeast TOR pathway reporter LAP4-GFP change – cell-based, cherry picks, flow cytometry, mother/daughter gates, confirmation (AID 2271;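 active = GFP response above 150% of the DMSO control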;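 note: ratio of sample to DMSO plate mean so 100% equals DMSO level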). Particulars: S. cerevisiae LAP4-GFP strain, 3 h, at 10 µM, stronger effect = higher value, 100 means same as DMSO control. Put shortly:
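Material: Alexa Fluor 633-labelled Saccharomyces cerevisiae GFP-fusion strain, single-plex | Amount: Yeast cells seeded at OD600 of 0.2 | Buffer or medium: SC growth medium | Schedule: 3 h exposure, 30 °C | Measured by: HT flow cytometry, GFP fluorescence channel | Evaluation: % GFP response vs DMSO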

Assay [3] in a line: TOR pathway reporter MEP2-GFP, retest of hits – S. cerevisiae, flow cytometry GFP, cherry picks, confirmation (AID 2272;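 active = GFP response above 150% of the DMSO control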;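 note: ratio of well signal to plate DMSO mean so 100% equals DMSO level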). Particulars: S. cerevisiae MEP2-GFP strain, 3 h, at 10 µM, stronger effect = higher value.
Assay [4] can be described thus: yeast AGP1-GFP fluorescence change, single-dose – cell-based, flow cytometry, S. cerevisiae, cherry picks, confirmation (AID 2273).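 Note: median GFP channel fluorescence over the whole cell population gate.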 Particulars: S. cerevisiae AGP1-GFP strain, 3 h, at 10 µM. In general terms: In flow cytometry, cells or beads pass a laser one at a time.
Assay [5] is described as follows: TOR pathway CIT2 reporter hit retest – S. cerevisiae, GFP fusion, cherry picks, mother/daughter gates, confirmation (AID 2274). Particulars: S. cerevisiae CIT2-GFP strain, flow cytometry, 3 h, at 10 µM, stronger effect = higher value.
Where [6] appears, read: measured here: daughter cell gate.
Where [7] appears, read: measured here: mother cell gate.
[8] abbreviates: measured here: daughter cell gate response.
Setting [9] is: measured here: mother cell gate response.

Each structure is given as a SMILES string. The source made the active and inactive calls.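 Rule for the calls, unless noted: active = GFP response above 150% of the DMSO level; inconclusive = fewer than 70 events counted for a yeast strain; inactive = the rest.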

In the case of `Cc1ccccc1C(=O)Nc1cccc(C#N)c1`, the GFP response vs DMSO is 95.6% (inactive) in assay [1], 96.7% in assay [1] (setting [6]), 94.2% in assay [1] (setting [7]) and 108% (inactive) in assay [3]. Besides, the GFP response relative to DMSO in assay [2] is 97.7% (inactive); in assay [2] (setting [8]) it was 99%; in assay [2] (setting [9]) it was 97.4%. The GFP response, % of DMSO in assay [4] was 99.8% (inactive); in assay [5], 97.2% (inactive); in assay [5] (setting [6]) it was 99.3%; in assay [5] (setting [7]), 97.1%.

As to `O=C(Nc1nc(-c2ccc(F)cc2)cs1)c1cnccn1`, the GFP response vs DMSO in assay [1] was 97.8% (inactive); in assay [1] (setting [6]) it was 98.3%; in assay [1] (setting [7]) it was 98.1%; in assay [3], 110% (inactive). Further, the results for the GFP response relative to DMSO in assay [2], in assay [2] (setting [8]) and in assay [2] (setting [9]) were 101% (inactive), 97.9% and 101%, respectively. The GFP response, % of DMSO in assay [4] is 96.2% (inactive); in assay [5], 105% (inactive); in assay [5] (setting [6]), 98.3%; in assay [5] (setting [7]) it was 104%.

Take `O=C(CSc1nnc(C2COc3ccccc3O2)o1)N1CCCC1` (centres undefined): the GFP response vs DMSO in assay [1] was 97.8% (inactive); in assay [1] (setting [6]), 98.6%; in assay [1] (setting [7]), 98.7%; in assay [3], 98.8% (inactive). Also, the GFP response relative to DMSO is 94.9% (inactive) in assay [2], 98.2% in assay [2] (setting [8]) and 95.1% in assay [2] (setting [9]). Besides, the GFP response, % of DMSO in assay [4] is 103% (inactive); in assay [5] it was 112% (inactive); in assay [5] (setting [6]), 111%; in assay [5] (setting [7]) it was 112%.

Take `CCC(=O)Nc1cccc(C(=O)/C=C/c2ccccc2)c1`: the GFP response vs DMSO in assay [1] was 102% (inactive); in assay [1] (setting [6]) it was 102%; in assay [1] (setting [7]), 101%; in assay [3], 109% (inactive). Further, the GFP response relative to DMSO in assay [2] was 105% (inactive); in assay [2] (setting [8]) it was 102%; in assay [2] (setting [9]), 106%. The GFP response, % of DMSO in assay [4] is 97.3% (inactive); in assay [5] it was 97.3% (inactive); in assay [5] (setting [6]), 95.6%; in assay [5] (setting [7]) it was 95.6%.

Turning to `COc1cc(NC(=O)c2ccccc2)ccc1NC(=O)c1cc2ccccc2o1`, the GFP response vs DMSO in assay [1] was 98.7% (inactive); in assay [1] (setting [6]), 98.7%; in assay [1] (setting [7]) it was 97.8%; in assay [3], 103% (inactive). In addition, the results for the GFP response relative to DMSO in assay [2], in assay [2] (setting [8]) and in assay [2] (setting [9]) were 94.1% (inactive), 97.5% and 92.3%, respectively. Besides, the GFP response, % of DMSO in assay [4] is 101% (inactive); in assay [5] it was 100% (inactive); in assay [5] (setting [6]), 95.8%; in assay [5] (setting [7]), 100%.

On to `CCOc1ccc(Nc2ccc(C(=O)O)cc2[N+](=O)[O-])cc1`, for which the GFP response vs DMSO was 102% (inactive) in assay [1], 98.4% in assay [1] (setting [6]), 104% in assay [1] (setting [7]) and 101% (inactive) in assay [3]. Further, the GFP response relative to DMSO in assay [2] was 101% (inactive); in assay [2] (setting [8]), 99.1%; in assay [2] (setting [9]) it was 100%. The GFP response, % of DMSO is 97.8% (inactive) in assay [4], 98.8% (inactive) in assay [5], 95.6% in assay [5] (setting [6]) and 96.8% in assay [5] (setting [7]).

As to `O=C(Nc1nnc(-c2ccc(F)cc2)o1)c1cccc([N+](=O)[O-])c1`, the GFP response vs DMSO in assay [1] is 102% (inactive); in assay [1] (setting [6]), 97%; in assay [1] (setting [7]) it was 101%; in assay [3] it was 110% (inactive). The values for the GFP response relative to DMSO in assay [2], in assay [2] (setting [8]) and in assay [2] (setting [9]) were 157% (active), 169% and 152%, respectively. The GFP response, % of DMSO in assay [4] was 97% (inactive); in assay [5], 101% (inactive); in assay [5] (setting [6]), 103%; in assay [5] (setting [7]), 99.3%.

For the compound `Cc1nn(Cc2ccccc2Cl)c(C)c1C(=O)NCc1ccco1`, the GFP response vs DMSO in assay [1] was 99.3% (inactive); in assay [1] (setting [6]), 101%; in assay [1] (setting [7]), 98.8%; in assay [3], 99.3% (inactive). Also, the figures for the GFP response relative to DMSO in assay [2], in assay [2] (setting [8]) and in assay [2] (setting [9]) were 97.7% (inactive), 101% and 98.4%, respectively. Also, the GFP response, % of DMSO in assay [4] was 99.3% (inactive); in assay [5] it was 98.6% (inactive); in assay [5] (setting [6]) it was 99.3%; in assay [5] (setting [7]), 100%.

For `CCOC(=O)c1ccc(N=Cc2nc(-c3ccccc3)oc2OC(C)=O)cc1`, the GFP response vs DMSO in assay [1] was 104% (inactive); in assay [1] (setting [6]), 105%; in assay [1] (setting [7]), 101%; in assay [3], 96.8% (inactive). For the same compound, the GFP response relative to DMSO is 154% (active) in assay [2], 138% in assay [2] (setting [8]) and 170% in assay [2] (setting [9]). Also, the GFP response, % of DMSO in assay [4] is 92.2% (inactive); in assay [5], 93% (inactive); in assay [5] (setting [6]), 93.8%; in assay [5] (setting [7]), 89.5%.

The values are drawn from PubChem BioAssay.
